Calls of active or inactive are those of the source. No cut-off for these calls is given here.
Experiments:
[1] = Cytotoxicity against HASMCs assessed as cell viability at 10 uM after 24 hrs by calcein/AM/ethidium homodimer-1 staining based fluorescence microscopic analysis relative to control; settings: human, HASMC cells; read-out: Activity
In short: (§1)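 HASMs (before passage 10) grown to 80% confluence, then serum-reduced (0.1% FBS) for 24 h. Cells were pretreated with compound for 30 min, then given TGF-β (2 ng/ml) for 24 h. Stained with calcein/AM (2 μM) and ethidium homodimer-1 (4 μM) for 10 min at room temperature, read by fluorescence microscopy. Controls: untreated cells as negative, 70% ethanol for 30 min as positive.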

NADPH oxidase 4 = target: T1, NADPH oxidase 4 (Homo sapiens, UniProt Q9NPH5); experiment: Inhibition of Nox4 in HASMCs assessed as reduction in TGFbeta-induced increase in smooth muscle alpha actin level pretreated for 30 mins followed by TGFbeta stimulation after 24 hrs by Western blot analysis
T1 sequence (Q9NPH5 whole entry): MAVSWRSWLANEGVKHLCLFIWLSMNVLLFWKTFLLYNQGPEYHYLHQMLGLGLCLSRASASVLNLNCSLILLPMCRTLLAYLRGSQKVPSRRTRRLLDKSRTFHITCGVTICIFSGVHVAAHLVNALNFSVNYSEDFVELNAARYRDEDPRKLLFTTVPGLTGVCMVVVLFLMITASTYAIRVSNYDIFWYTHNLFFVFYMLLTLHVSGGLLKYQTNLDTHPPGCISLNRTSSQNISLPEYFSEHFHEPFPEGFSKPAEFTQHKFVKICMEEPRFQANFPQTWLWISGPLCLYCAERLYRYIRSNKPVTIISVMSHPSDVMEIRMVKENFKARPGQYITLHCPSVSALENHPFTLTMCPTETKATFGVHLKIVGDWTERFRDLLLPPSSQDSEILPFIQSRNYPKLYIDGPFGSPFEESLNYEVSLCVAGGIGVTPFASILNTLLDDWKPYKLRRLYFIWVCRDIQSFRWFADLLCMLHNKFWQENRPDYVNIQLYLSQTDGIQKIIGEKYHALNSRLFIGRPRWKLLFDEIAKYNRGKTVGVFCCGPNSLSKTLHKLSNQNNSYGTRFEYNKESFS
In short: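 HASMs (<passage 10) at 80% confluence, serum-reduced (0.1% FBS) 24 h, pretreated 30 min with compound (1–100 μM), then TGF-β 2 ng/ml for 24 h. Lysates blotted for α-SMA normalized to β-tubulin, ECL detection. TGF-β alone set as 100%. IC50 by non-linear regression, means ± SEM from 3–4 independent experiments.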

HASMC = experiment: Effect on TGFbeta-induced Nox4 mRNA expression in HASMCs at 1 to 100 uM pretreated for 30 mins followed by TGFbeta addition measured after 24 hrs by qPCR analysis; assay type: functional, cell-based; settings: Homo sapiens
[2] = Effect on hydrogen peroxide radical scavenging activity up to 100 uM measured after 5 mins by Amplex Red assay; assay type: functional
In short: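 Cell-free H2O2 consumption. Exogenous H2O2 incubated 5 min with compound (1–100 μM) in reaction buffer. Amplex Red/horseradish peroxidase then added for 30 min at room temperature in the dark. Resorufin read at ex 530/em 590 nm. DMSO solvent control. Means ± SEM of 3 independent experiments, one-way ANOVA with Dunnett's test.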

[3] = Effect on hypoxanthine/xanthine oxidase-induced superoxide radical scavenging activity up to 100 uM incubated for 1 min measured for 15 mins by cytochrome C assay; assay type: functional
In short: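 Superoxide from hypoxanthine (100 μM)/xanthine oxidase in PBS with catalase (200 U/mL), compound 1–100 μM, detected by cytochrome C (46 μM) reduction at 550 nm. After 1 min stabilization, read kinetically 1/min for 15 min. Linear slope gave % scavenging. SOD (575 U/mL) as positive control. Means ± SEM of 4 experiments, ANOVA/Dunnett.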

[4] = Cytotoxicity against HASMCs assessed as cell viability at 100 uM after 24 hrs by calcein/AM/ethidium homodimer-1 staining based fluorescence microscopic analysis relative to control; settings: human, HASMC cells; read-out: Activity; in short: as §1

| IC50 (NADPH oxidase 4) [µM] | Compound | viability at 24 h, 10 µM [1] [%] | Activity (HASMC) | Activity [2] | Activity [3] | viability at 24 h, 100 µM [4] [%] |
| --- | --- | --- | --- | --- | --- | --- |
| 0.5 | COc1ccc(S(=O)(=O)N2CCN(c3ccc(C(F)(F)F)cc3)C2=O)cc1 | 97 | inactive | inactive | inactive |  |
| 27 | COc1ccc(S(=O)(=O)N2CCCN(c3ccc(C(F)(F)F)cc3)C2=O)cc1 |  | inactive | inactive | inactive | 92 |
| 3.7 | O=C1N(c2ccc(C(F)(F)F)cc2)CCCN1S(=O)(=O)c1ccc(F)cc1 |  | inactive | inactive | inactive | 100 |

Source: ChEMBL document CHEMBL4184268, “Design, synthesis, and biological evaluation of inhibitors of the NADPH oxidase, Nox4” (Bioorg Med Chem, 2018)
